Screening data from PubChem.
AF4-AF9 inh: blocks AF4 peptide binding to human AF9; AlphaScreen, biotin-AF4 peptide binding to FLAG-AF9; actives 0.47% (n = 350,000); P42568; inhibition, % at 10 µM; AID 651704;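 active = every replicate reaching a set inhibition limit, whatever the replicate mean, cut at about 25% in these data; inconclusive = mean inhibition reaches that limit but some replicates miss it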;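 note: 0% = plate neutral control median and 100% = total signal loss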
Target sequence (P42568 whole entry, looked up): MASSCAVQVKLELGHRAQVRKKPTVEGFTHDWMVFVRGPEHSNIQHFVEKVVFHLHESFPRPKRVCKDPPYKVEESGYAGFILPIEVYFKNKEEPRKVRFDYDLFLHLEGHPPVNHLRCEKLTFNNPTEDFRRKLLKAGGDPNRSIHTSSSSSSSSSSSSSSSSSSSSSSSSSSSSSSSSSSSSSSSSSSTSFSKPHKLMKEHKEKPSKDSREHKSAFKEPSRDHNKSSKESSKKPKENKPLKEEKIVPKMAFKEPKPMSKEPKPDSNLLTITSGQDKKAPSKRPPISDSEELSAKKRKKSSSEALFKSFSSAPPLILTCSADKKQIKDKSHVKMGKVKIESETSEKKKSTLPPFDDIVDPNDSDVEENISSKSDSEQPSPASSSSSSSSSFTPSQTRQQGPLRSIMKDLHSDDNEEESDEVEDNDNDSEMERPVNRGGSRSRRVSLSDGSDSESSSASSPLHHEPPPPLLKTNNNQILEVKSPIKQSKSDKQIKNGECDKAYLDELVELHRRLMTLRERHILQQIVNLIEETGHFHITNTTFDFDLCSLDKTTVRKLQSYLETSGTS
S100A4 MyoIIA: inhibitors of human S100A4 binding to myosin IIA peptide; S100A4/TAMRA-MyoIIA peptide fluorescence polarization; P26447; actives 0.14% (n = 360,000); inhibition, % at 10.7 µM; AID 652163;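 active = mean inhibition of at least 70% across replicates, with every replicate also reaching that level; inconclusive = mean inhibition reaches 70% but some replicates fall short; inactive = mean inhibition below 70%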
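Test system: S100A4 monomer protein. Medium: HEPES buffer with Ca2+, pH 7.2. Reagent: fluorescent myosin IIA peptide, 5 nM. Compound dosing: single-point compound testing. Timing: 5 min between mix addition and reading. Benchmarks: DMSO neutral and TFP positive wells.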
E-selectin induc: E-selectin induction on HUVECs | AID 686992 | actives 0.37% (n = 260,000) | P16581 | HUVEC E-selectin immunofluorescence imaging; normalized: neutral wells 0, TNF-alpha wells 100 | activation, % at 7.58 µM;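 active = mean E-selectin-positive cell signal at least 10% of the positive control, reached in at least 60% of replicates, without over 20% cell loss; inconclusive = no rule given, readout overlaps actives, possibly toxicity-flagged; inactive = the rest, including those meeting only one limit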
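Read-out: % PE-positive cells | Test system: HUVEC | Doses: One compound dose added by pin transfer | Buffer or medium: EGM-2 over gelatin coat | Signal: Immunofluorescence imaging | Benchmarks: TNF-alpha, DMSO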
ERAP1 inh: ERAP1 (human) enzyme inhibition; Q9NZ08; recombinant ERAP1, Leu-AMC fluorescence, 60 min; inhibition, % at 10.7 µM; actives 0.15% (n = 340,000);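 active = mean replicate inhibition of at least 30%, or all replicates individually reaching that 30% level; inactive = mean below 30% and not every replicate reaching it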;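 note: 0% = neutral control wells and 100% = L-leucinethiol positive control wells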
SIRT5 inh: sirtuin-5 (human) deacylase inhibition. Q9NXA8. Purified SirT5, succinyl-peptide AMC, trypsin-coupled fluorescence. inhibition, % at 15 µM. actives 1.1% (n = 330,000). AID 652115; in the data active = inhibition above about 15%; inconclusive = no clear call, values can overlap the other calls
Ecoli rRNA inh: inhibits bacterial ribosomal RNA function over humanized ribosomes; GFP signal change (wild-type ribosome), % (concentration not given with the values); E. coli WT GFP vs humanized-ribosome RFP mutants, fluorescence, 24 h; active compounds read low; DMSO median 0, no signal -100; AID 720706; actives 1.6% (n = 350,000);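 active = significant combined selectivity score with lowered wild-type GFP, culture density cut under 30%, mutant RFP and density less affected; inactive = any of these conditions unmet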
Active calls of the source: *; u = inconclusive; x = no result given. In the library only some 3.4% were active in any assay of this set; here they are far more common.

SMILES	AF4-AF9 inh	S100A4 MyoIIA	E-selectin induc	ERAP1 inh	SIRT5 inh	Ecoli rRNA inh
Cc1c(C#N)c(NC(=O)CCl)n(Cc2ccc(F)cc2)c1C	5	-22	42*	-2	-2	11
Cc1ccc(Cn2ccsc2=NC(=O)COC(=O)c2ccc(O)cc2O)cc1	-1	-4	0	3	-12	-26*
CO[C@H]1CN(C)C(=O)c2cc(NC(=O)C3CC3)ccc2OC[C@H](C)N(CC2CC2)C[C@@H]1C	-2	-12	0	1	-3	2
CC1(c2nnc(-c3ccccc3)o2)CC(c2c(Cl)cccc2Cl)=NO1 (centres undefined)	0	-1	0	0	-2	-29*
CC(=O)N1[C@H](CO)[C@H](c2ccc(C3=CCCC3)cc2)C12CN(C(=O)NC(C)C)C2	1	2	0	0	-4	6
CC(C)NC(=O)N(C)C[C@H]1Oc2ncc(C#CCc3ccccc3)cc2C(=O)N([C@@H](C)CO)C[C@@H]1C	-2	1	0	10	16*	-2
Cc1noc(C)c1NC(=O)N(C)C[C@@H]1Oc2cc(C#CCC(C)C)ccc2S(=O)(=O)N([C@@H](C)CO)C[C@@H]1C	28*	-1	0	6	0	2
C/C(=N\Nc1ccc(C(=O)O)cc1)c1ccc2c(c1)Nc1ccccc1S2	9	-7	x	1	24*	-45*
CC(C)Cc1cc(C(=O)NCCCN2CCOCC2)no1	0	151*	0	-1	-4	10
C=CCC[C@@H](CCCCC)OC(=O)/C=C/[C@H](O)[C@@H](O)C[C@H](O)CC=C	-10	2	-7	x	16*	5
C[C@H]1CN([C@@H](C)CO)C(=O)Cc2cc(NS(=O)(=O)c3ccccc3)ccc2O[C@H]1CN(C)C(=O)NC1CCCCC1	-2	-27	0	-5	2	5
O=C(c1cc([N+](=O)[O-])ccc1N1CCCC1)N1CCCC1	3	-4	6	0	16*	15
Cc1noc(C)c1NC(=O)N(C)C[C@@H]1Oc2ncc(C#CC(C)C)cc2C(=O)N([C@@H](C)CO)C[C@H]1C	-6	4	0	2	4	4
CCC(=O)Nc1ccc2c(c1)C(=O)N(C)C[C@H](OC)[C@H](C)CN(CCC(F)(F)F)[C@@H](C)CO2	-3	4	0	4	4	0
NC(=S)N/N=C\c1ccccc1OCc1ccccc1	10	-2	x	-1	0	-26*
C[C@@H]1CN([C@@H](C)CO)C(=O)c2cc(NS(=O)(=O)c3ccc(Cl)cc3)ccc2O[C@@H](C)CCCCO[C@@H]1CN(C)Cc1ccc2c(c1)OCO2	-7	19	x	-1	16*	-3
CC(C)CCN(C(=O)Nc1ccc(Cl)cc1)C1CCN(C(C)C)CC1	-4	-2	2	-1	0	-35*
COc1ccc(S(=O)(=O)Nc2ccc3c(c2)CC(=O)N([C@@H](C)CO)C[C@H](C)[C@@H](CN(C)CC2CCCCC2)O3)cc1	1	-18	-1	1	16*	6
COc1ccc(/C=C/C(=O)Nc2cc(F)ccc2C)cc1S(=O)(=O)N1CCOCC1	-2	1	0	-1	18*	-4
C[C@H]1CCCCO[C@H](CN(C)Cc2ccc(Cl)c(Cl)c2)[C@@H](C)CN([C@@H](C)CO)C(=O)c2cc(NS(=O)(=O)c3ccc(F)cc3)ccc2O1	-1	0	0	0	15*	-5
C[C@H](O)C#Cc1cnc2c(c1)C(=O)N([C@H](C)CO)C[C@@H](C)[C@H](CN(C)Cc1ccc(-c3ccccc3)cc1)O2	x	x	0	x	x	3
C[C@H](CO)N1C[C@H](C)[C@@H](CN(C)CC2CCCCC2)Oc2c(NC(=O)Nc3ccc(F)cc3)cccc2C1=O	x	x	1	x	x	-11
Cc1noc(C)c1S(=O)(=O)N(C)C[C@H]1Oc2ccc(NC(=O)Nc3ccc(F)cc3)cc2CC(=O)N([C@@H](C)CO)C[C@H]1C	-5	-4	-3	8	4	-3
Cc1ccccc1-c1ccc([C@@H]2[C@@H](CO)N3CCCCN(C(=O)c4cccnc4)C[C@@H]23)cc1	4	3	0	2	-1	3
OCCCNc1cc(-c2ccnc(Nc3cccc(Cl)c3)n2)ccn1	-9	5	0	-1	-5	-20*
SMILES	AF4-AF9 inh	S100A4 MyoIIA	E-selectin induc	ERAP1 inh	SIRT5 inh	Ecoli rRNA inh
C[C@@H]1CN([C@@H](C)CO)S(=O)(=O)c2ccc(/C=C/c3ccccc3)cc2O[C@H]1CN(C)C(=O)NC1CCCC1	8	0	7	0	16*	-7
CC(=O)Nc1ccc(NC(=O)c2sc3nc4n(c(=O)c3c2C)CCCCC4)cc1	2	2	-1	2	17*	x
CN1C(=O)c2cc(NC(=O)c3cccc(F)c3)ccc2OC[C@H]2O[C@@H](CC(=O)O)CC[C@H]21	x	x	0	x	x	-3
C[C@@H](NC(=O)[C@@H]1N[C@@H]2c3ccc(-c4ccncc4)c(=O)n3C[C@@H]2[C@H]1CO)c1ccccc1	-1	-14	-1	0	-12	2
O=C(Nc1ccccc1)[C@@H]1[C@@H](CO)[C@@H]2Cn3c(cccc3=O)[C@@H]2N1CC1CC1	-2	-2	0	1	16*	-1
CCCNC(=O)c1ccc(N2CCC3(CC2)CC(c2ccccc2)=NO3)c([N+](=O)[O-])c1	4	-2	1	-2	-2	-10
CO[C@@H]1CN(C)C(=O)c2ccc(NS(C)(=O)=O)cc2OC[C@@H](C)N(Cc2nccs2)C[C@H]1C	-2	-15	0	-4	20*	1
N#C[C@@H]1[C@H](c2ccc(C3=CCCC3)cc2)[C@H](CO)N1C(=O)C1CCOCC1	-2	0	0	0	0	4
CO[C@H]1CN(C)C(=O)c2ccc(NC(=O)c3nc4ccccc4s3)cc2OC[C@@H](C)N(Cc2cccnc2)C[C@H]1C	x	x	0	x	x	-14
C=CCNC(=O)[C@H]1[C@@H]2C(=O)O[C@@H](c3ccccc3)[C@@H](c3ccccc3)N2[C@@H](c2ccccc2OCCO)[C@]12C(=O)Nc1ccc(C#CC3(O)CCCCCC3)cc12	0	-25	x	2	17*	x
O=C(N/N=C/c1ccc(Sc2nc3ccccc3[nH]2)o1)c1ccncc1	3	-1	-1	4	3	1
CCC(=O)Nc1ccc2c(c1)C(=O)N(C)[C@@H]1CC[C@@H](CC(=O)NCc3ccc(OC)cc3)O[C@@H]1CO2	0	22	0	-1	1	2
O=C(c1[nH]c(C(F)(F)F)nc1-c1ccccc1)N1CCN(CCN2CCOCC2)CC1	-1	11	0	2	5	-3
Cc1ccc(S(=O)(=O)N2[C@@H](c3ccccc3F)C(C(=O)O)=CC[C@H]2c2ccc3c(c2)OCO3)cc1	-1	-8	0	-1	-2	-21*
CCCCCCN1C[C@H](O)[C@@H](n2cc(COC(=O)c3ccccc3)nn2)C[C@@H]1c1ccc(C)cc1	-2	-6	0	x	-1	0
Cc1c(C(=O)O)oc2ccc(S(=O)(=O)NC3CCCCCCC3)cc12	6	-4	x	-1	1	-29*
